A selection: hits, their analogues and other compounds. The true share with any hit is near 3.1%.
Beta cell apopt: inhibitors of cytokine-induced beta cell apoptosis, primary screen, luminescence; INS-1E cytokine-induced death, ATP luminescence, 48 h; percent of positive-control rescue, neutral wells zero; protection from apoptosis, % (concentration not given with the values); 0.8% of 300,000 active; AID 435005, 2010;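 active means Every replicate reaches about 75%, or at least half do and their mean reaches it too, limit read from the data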;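 further: 0% = cytokine-treated negative control wells and 100% = positive control rescue; higher means more ATP so stronger rescue from cytokine killing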
A1 inh: caspase 3/7 activation in MEF A1-2A-BIM cells, primary screen, A1 inhibitor project, cell-based, luminescence, HTS | Caspase-Glo 3/7 luminescence, 3 h; percent of clofoctol response, vehicle zero | caspase activation, % (concentration not given with the values) | 0.066% of 330,000 active;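 active means over half of replicate activation scores above 10%, or exactly half above 10 with the replicate mean above 10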
Calb FLC: C. albicans growth inhibition with fluconazole, primary screen, CaCi-2 strain, Alamar Blue fluorescence. C. albicans CaCi-2 (fluconazole-resistant clinical isolate) + fluconazole, 48 h. AID 1979, 2009. 0.57% of 300,000 active. growth inhibition, % (no concentration beside the values);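 active means growth inhibition above about 58% in most replicates, limit read from the data, passing the limit was not always enough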;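 further: all wells also contain fluconazole at 8 µg/ml as a sub-toxic cotreatment; 0% = median of DMSO wells and 100% = median of geldanamycin control wells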
T cruzi repl: inhibitors of intracellular T. cruzi growth, primary screen, luminescence, NIH3T3 host cells; inhibition, % (test concentration not listed); T. cruzi beta-gal in NIH3T3, 90 h; AID 1885, 2009; 1.4% of 300,000 active;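 active means mean inhibition across valid replicates above about 55%, limit read from the data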;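 further: signal also drops with host cell toxicity which is not excluded here; 0% = plate median of DMSO wells and 100% = zero luminescence signal; higher percent means less beta-gal luminescence so fewer parasites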
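Read-out: Parasite load inhibition, % | Test system: Mouse NIH/3T3 fibroblasts infected with β-gal-expressing T. cruzi Tulahuen C4 | Amount: 5,000 cells/well | Medium: DMEM, 2% fetal bovine serum | Signal: GalScreen β-gal luminescence, detergent lysis, 60 min | Timing: 3 h attach, ≥90 h co-culture | Also added: Tulahuen C4 trypomastigotes, 5000/well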
TAG inh: inhibitors of triacylglycerol accumulation, primary screen, cell-based, uHTS, fluorescence, H9c2. H9c2 cells, Nile Red lipid (TAG) fluorescence; cells loaded with 200 µM oleic acid. inhibition, % at 12.5 µM. 0.66% of 230,000 active;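 active means pattern-corrected inhibition of lipid staining of at least 50% with the nuclear-stain viability signal not falling by more than 50%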;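 further: 0% = DMSO wells and 100% = triacsin C control wells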
CSC inhib: cancer stem cell viability inhibitors, primary screen, luminescence | cancer stem cell-like cells viability | inhibition, % at 7.5 µM | AID 2717, 2010 | 1.1% of 300,000 active; in the data active means inhibition above about 75%; tested in HMLE shEcad cells
Numbers without * were called inactive; . = not tested or not shown.

SMILES	Beta cell apopt	A1 inh	Calb FLC	T cruzi repl	TAG inh	CSC inhib
Cc1nn(C)c(Cl)c1CN1CCCC(CCC(=O)NCc2ccccc2F)C1 (stereo not given)	1	0	-26	60*	.	-7
CCOC(=O)C1=C(c2ccccc2)O/C(=C(/C#N)C(F)(F)F)S1	116*	3	7	70*	.	56
CN1CCN(c2ccc(CNS(=O)(=O)c3ccccc3)cc2)CC1	-9	0	-17	15	-3	33
Cc1cccc(CN2CCN(CCCc3ccccc3)CC2)c1	4	0	-7	63*	.	.
O=c1ccn(CCc2c[nH]c3ccccc23)c2c1CCCC2	-20	0	-18	8	3	-8
CCC(=O)NC(NC(=S)Nc1cccc2cccnc12)C(Cl)(Cl)Cl (stereo not given)	-5	0	8	-15	.	-5
CC(=O)c1sc(NC(=O)CCN2C(=O)c3ccccc3C2=O)nc1C	-3	0	1	-6	8	-1
Cc1ccc(Nc2nc(-c3ccncc3)cs2)cc1	.	.	-3	70*	.	.
Cn1c(=O)n(CC(=O)NCC2CCCO2)c(=O)c2c3c(sc21)CCCC3 (stereo not given)	-6	0	7	-3	.	3
Cc1nc(-c2cccc(NC(=O)c3cccs3)c2)cs1	-3	-1	3	-8	-8	8
CCCCC(=O)NC(c1ccc(OC)cc1)c1ccc2cccnc2c1O (stereo not given)	.	.	.	.	40	.
N#CCCCSc1nnc(CSc2nc3ccccc3s2)n1-c1ccccc1	1	0	3	13	7	-7
O=C(O)c1cccc(Nc2ccnc(Nc3cccc(C(=O)O)c3)n2)c1	.	-8	7	-8	.	.
CCOC(=O)c1c(-c2ccc(Cl)cc2)csc1NC(=O)CNCc1ccco1	2	0	2	7	-14	77*
O=C(COC(=O)c1cccc(-n2cnnn2)c1)c1ccc(Br)cc1	3	0	-1	-6	-9	-7
CC1CCN(C(=O)CN2C(=O)C(=O)N(C(C)C)C2=O)c2ccccc2S1 (stereo not given)	-1	0	.	.	5	.
CC(=O)C1=C(c2ccccc2)NC(=S)NC1c1cc(Cl)c(OC(C)C)c(Cl)c1 (stereo not given)	-3	0	18	61*	-11	31
CCOc1ccccc1N1CCN(C(=O)c2cccs2)CC1	6	-1	-9	-6	.	-3
O=C(CSC1=NNC(c2ccccn2)S1)Nc1ccc(C(F)(F)F)cc1 (stereo not given)	9	0	-1	18	32	93*
COc1ccc(-c2cc(-c3ccccc3)c(C#N)c(SCC(=O)Nc3ncc(C)s3)n2)cc1	.	-1	2	56*	.	.
CC(=O)c1cnc(Nc2ccccc2)s1	1	-1	14	-10	-5	-10
Cc1ccc(NC(=S)NCc2ccc3[nH]c4c(c3c2)CCCC4)cc1	-4	.	-9	-1	-8	.
Cn1c(=O)c2c(ncn2CCOC(=O)C(C)(C)Oc2ccc(Cl)cc2)n(C)c1=O	.	.	.	.	1	.
Fc1ccc(N/N=C/c2cccnc2)c(F)c1	0	-1	112*	1	-12	-1
COc1ccc(-c2ccc3[nH]c4c(c3c2)CCN2C[C@@H]([C@H](C)O)[C@@H](N(C)C(=O)Nc3cc(Cl)cc(Cl)c3)C[C@@H]42)cc1	.	.	.	.	28	.
SMILES	Beta cell apopt	A1 inh	Calb FLC	T cruzi repl	TAG inh	CSC inhib
CCOC(=O)c1c(C)[nH]c(C(=O)OCC(=O)Nc2sc(C(=O)N(C)C)c(C)c2C(=O)OCC)c1C	6	0	-4	69*	12	2
N#Cc1ccsc1NC(=O)C1CC(=O)N(Cc2ccccc2)C1 (stereo not given)	1	0	3	-1	3	-13
COc1cc(/C=C/[N+](=O)[O-])ccc1OC(=O)/C=C/c1ccc(F)cc1	.	1	0	41	48	.
CCn1nc([N+](=O)[O-])c(C(C#N)c2nc3cc(C(F)(F)F)ccc3s2)c(Cl)c1=O (stereo not given)	14	0	24	-16	.	112*
CCOc1ccc(-n2c(-c3ccc(Br)cc3)c[n+]3c2CCCCC3)cc1	118*	0	103*	83*	-11	-9
OCCCCNCc1ccc(OCc2ccc(Cl)cc2)cc1	.	0	6	57*	.	.
CC(C)CNC(=O)COC(=O)c1c2c(nc3ccccc13)/C(=C\c1cccs1)CC2	.	.	.	.	21	.
CCOC(=O)C1(CCOc2ccccc2)CCN(C(=O)CCSC)CC1	-2	0	2	-6	-1	-2
CC(C)Cc1ccc(CN2CCCC(NC(=O)CSc3nncn3C)C2)cc1 (stereo not given)	2	0	-1	55*	-1	6
Cc1nn(-c2ccccc2)c(N)c1Sc1ccc([N+](=O)[O-])cc1	-12	0	4	-13	.	-1
O=C(COc1ccccc1C(=O)NCc1ccncc1)Nc1ccc(Br)cc1	3	1	12	57*	-1	17
CN(CC(=O)N1CCN(Cc2ccccc2)CC1)C(=O)Cc1ccc(Cl)c(Cl)c1	-16	0	.	.	12	-34
Cc1nc(N)nc(N)c1Oc1ccc(Cl)cc1	.	.	.	.	-17	.
O=C(/C=C/c1ccccc1)NC(=S)NNC(=O)c1cnccn1	78*	1	67	50	3	87*
O=C1/C(=C\c2cccc([N+](=O)[O-])c2O)SC(=S)N1Cc1ccccc1	7	1	14	-2	.	35
C/C(Cn1cnc([N+](=O)[O-])n1)=N\NC(=O)c1ccc(F)cc1	-4	0	11	48	-13	-12
CN1c2ccccc2N(C)C1(C)c1ccccc1	131*	-2	122*	62*	.	38
Cc1cccc2sc(NNC(=O)c3ccc(S(=O)(=O)N4CC(C)CC(C)C4)cc3)nc12 (stereo not given)	110*	0	-4	66*	17	118*
C[C@H](NC(=O)c1ccc2ccccc2c1)C(=O)N1CCC2(CC1)NCCc1[nH]cnc12	-4	0	1	11	.	-8
COc1ccc(CN2CCN(Cc3c[nH]c4ccccc34)CC2CCO)c(F)c1 (stereo not given)	.	0	-19	2	8	7
CN1CCN(C(c2ccc(C(F)(F)F)cc2)c2cc(Cl)c3cccnc3c2O)CC1 (stereo not given)	100*	1	100*	59*	.	110*

Source: PubChem BioAssay (several laboratories)
